How the values were obtained:
[1] = DPPH˙ radical scavenging assay; settings: read-out: DPPH˙ scavenging activity (EC50); 37 °C 30 min, OD 540 nm; mean ± SD
Outline: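 Assay mixtures were 50 μL DPPH˙ working solution in ethanol plus 50 μL test compound in DMSO (sample solutions 0.02–20 mM). Ethanol replaced DPPH˙ in sample-control and blank wells. Mixtures were incubated at 37 °C for 30 min and read at OD 540 nm, in triplicate. Scavenging rate was calculated by formula. EC50 was derived by nonlinear regression from three independent experiments.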

[2] = test system: L02 cells; assay: MTT assay for H2O2-treated L02 cells; assay type: cell-based; settings: Homo sapiens, L02, read-out: L02 cell viability after H2O2
Outline: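 Cells were grown in RPMI-1640 with 10% FBS at 37 °C, 5% CO2. PC12 cells were seeded at 5 × 10^5 cells per mL and incubated 16 h; L02 cells at 1 × 10^5 cells per mL, 24 h. Test compound (final 10 μM, from 20 mM DMSO stock) or DMSO was added for 0.5 h. Then 10 μL H2O2 (1 mM in medium) or medium was added for 2 h, followed by MTT for 4 h.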

SMILES | EC50 [1] [µM] | viability at 10 µM [2] [%]
O=C(O)c1cc(O)c(O)c(O)c1 [GA, gallic acid] | 50 ± 10 | 37.8
O=C1O[C@H]([C@@H](O)CO)C(O)=C1O [VC, vitamin C] | 230 ± 90 | 
